# According to the M2OR odorant receptor database:
# Assays:
# Details in all cases: stereoisomer not certain
# [1] = tested on: OR2M5 G255A
# Procedure, shortened: (§1)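 Each entry records the cell line, G-protein, co-transfected protein and tags used. Methods varied with the source, often transient luciferase assays in mammalian cell lines. A receptor–molecule pair is called responsive (active) if the original authors judged its signal statistically different from baseline and non-responsive (inactive) otherwise.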
# [2] = tested on: OR2M5 L273M
# Procedure, shortened: as §1
# [3] = tested on: OR2M5 M154T
# Procedure, shortened: as §1
# [4] = tested on: OR2M5 S119A
# Procedure, shortened: as §1
# [5] = tested on: OR2M5 V105T A156G A160V G255A
# Procedure, shortened: as §1
# [6] = tested on: OR2M5 V105T A156G G255A L273M
# Procedure, shortened: as §1
# [7] = tested on: OR2M5 V105T A156G G255A
# Procedure, shortened: as §1
# [8] = tested on: OR2M5 V105T A156G V198I G255A
# Procedure, shortened: as §1
# [9] = tested on: OR2M5 V105T A156G
# Procedure, shortened: as §1
# [10] = tested on: OR2M5 V105T G255H
# Procedure, shortened: as §1
# [11] = tested on: OR2M5 V105T M154T G255A
# Procedure, shortened: as §1
# [12] = tested on: OR2M5 V105T S119A A156G G255A
# Procedure, shortened: as §1
# [13] = tested on: OR2M5 V105T
# Procedure, shortened: as §1
# [14] = tested on: OR2M5 V198I
# Procedure, shortened: as §1
# [15] = target: T1, OR2S2 (Homo sapiens) (UniProt Q9NQN1)
# T1 sequence (whole entry): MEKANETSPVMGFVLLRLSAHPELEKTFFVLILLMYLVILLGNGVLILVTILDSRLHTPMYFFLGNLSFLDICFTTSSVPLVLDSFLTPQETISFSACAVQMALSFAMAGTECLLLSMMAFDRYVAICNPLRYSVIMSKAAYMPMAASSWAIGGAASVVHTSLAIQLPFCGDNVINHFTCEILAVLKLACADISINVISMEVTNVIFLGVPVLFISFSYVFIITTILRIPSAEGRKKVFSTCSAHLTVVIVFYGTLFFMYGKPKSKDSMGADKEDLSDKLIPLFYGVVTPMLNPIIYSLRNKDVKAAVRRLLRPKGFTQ
# Procedure, shortened: as §1
# [16] = target: T2, OR2T1 (Homo sapiens) (UniProt O43869)
# T2 sequence (whole entry): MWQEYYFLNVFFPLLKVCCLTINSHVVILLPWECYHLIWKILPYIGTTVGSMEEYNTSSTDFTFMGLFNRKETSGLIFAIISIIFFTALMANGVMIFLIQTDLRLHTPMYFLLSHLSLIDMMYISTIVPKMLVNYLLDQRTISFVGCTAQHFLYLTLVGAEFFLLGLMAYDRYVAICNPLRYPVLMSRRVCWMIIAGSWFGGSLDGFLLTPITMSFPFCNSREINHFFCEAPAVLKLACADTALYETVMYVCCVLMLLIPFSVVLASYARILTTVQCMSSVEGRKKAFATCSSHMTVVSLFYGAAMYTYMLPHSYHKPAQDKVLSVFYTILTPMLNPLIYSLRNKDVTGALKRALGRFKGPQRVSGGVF
# Procedure, shortened: as §1
# [17] = target: T3, OR2T10 (Homo sapiens) (UniProt Q8NGZ9)
# T3 sequence (whole entry): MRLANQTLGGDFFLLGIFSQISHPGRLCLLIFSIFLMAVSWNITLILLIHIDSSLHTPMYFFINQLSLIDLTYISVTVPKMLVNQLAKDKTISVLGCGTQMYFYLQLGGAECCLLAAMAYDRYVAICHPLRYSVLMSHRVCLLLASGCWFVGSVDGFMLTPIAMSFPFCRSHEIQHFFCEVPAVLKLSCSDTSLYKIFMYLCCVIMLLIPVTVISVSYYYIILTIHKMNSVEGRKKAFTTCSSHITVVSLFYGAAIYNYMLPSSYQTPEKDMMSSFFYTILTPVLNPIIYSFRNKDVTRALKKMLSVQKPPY
# Procedure, shortened: as §1
# [18] = target: T4, OR2M7 (Homo sapiens) (UniProt Q8NG81)
# T4 sequence (whole entry): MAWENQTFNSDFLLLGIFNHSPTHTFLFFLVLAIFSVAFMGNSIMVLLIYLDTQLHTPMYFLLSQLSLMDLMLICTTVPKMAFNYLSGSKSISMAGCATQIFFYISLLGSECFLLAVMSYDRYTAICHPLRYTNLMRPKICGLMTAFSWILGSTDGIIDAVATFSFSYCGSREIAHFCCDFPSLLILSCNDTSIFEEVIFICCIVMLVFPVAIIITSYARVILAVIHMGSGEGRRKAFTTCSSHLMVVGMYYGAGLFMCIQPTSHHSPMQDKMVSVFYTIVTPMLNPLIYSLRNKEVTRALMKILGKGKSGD
# Procedure, shortened: as §1
# [19] = tested on: OR2M7
# Procedure, shortened: as §1
# Target sequence in this assay (as listed by the source): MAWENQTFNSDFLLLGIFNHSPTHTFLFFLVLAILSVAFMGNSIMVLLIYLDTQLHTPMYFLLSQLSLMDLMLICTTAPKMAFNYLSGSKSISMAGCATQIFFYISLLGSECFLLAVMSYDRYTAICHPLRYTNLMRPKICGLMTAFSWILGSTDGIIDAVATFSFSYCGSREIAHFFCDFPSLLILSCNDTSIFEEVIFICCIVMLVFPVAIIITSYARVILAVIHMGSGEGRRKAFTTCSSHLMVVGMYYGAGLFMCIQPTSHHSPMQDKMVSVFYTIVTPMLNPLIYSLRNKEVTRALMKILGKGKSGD
# [20] = tested on: OR2M7; remark: listed apart in the source
# Procedure, shortened: as §1
# Target sequence in this assay (as listed by the source): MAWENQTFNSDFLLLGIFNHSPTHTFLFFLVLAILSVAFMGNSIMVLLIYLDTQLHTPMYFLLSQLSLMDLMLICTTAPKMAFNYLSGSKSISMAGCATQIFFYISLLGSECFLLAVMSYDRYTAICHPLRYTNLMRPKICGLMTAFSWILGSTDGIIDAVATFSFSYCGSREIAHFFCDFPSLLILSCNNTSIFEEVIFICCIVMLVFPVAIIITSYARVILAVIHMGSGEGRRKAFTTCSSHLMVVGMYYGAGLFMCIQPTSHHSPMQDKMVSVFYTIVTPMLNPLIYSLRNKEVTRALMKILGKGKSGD
# Chain of OR2M5 V198I (as listed by the source, stated change not applied): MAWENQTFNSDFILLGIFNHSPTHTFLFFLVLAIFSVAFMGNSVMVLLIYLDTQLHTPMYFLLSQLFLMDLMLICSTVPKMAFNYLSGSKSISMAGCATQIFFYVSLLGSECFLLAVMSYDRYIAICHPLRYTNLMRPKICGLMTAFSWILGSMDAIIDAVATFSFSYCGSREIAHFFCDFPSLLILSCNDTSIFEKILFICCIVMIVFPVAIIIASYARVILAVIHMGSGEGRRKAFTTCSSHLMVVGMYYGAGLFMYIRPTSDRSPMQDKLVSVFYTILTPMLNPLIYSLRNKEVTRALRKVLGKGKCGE
# Chain of OR2M5 V105T (as listed by the source, stated change not applied): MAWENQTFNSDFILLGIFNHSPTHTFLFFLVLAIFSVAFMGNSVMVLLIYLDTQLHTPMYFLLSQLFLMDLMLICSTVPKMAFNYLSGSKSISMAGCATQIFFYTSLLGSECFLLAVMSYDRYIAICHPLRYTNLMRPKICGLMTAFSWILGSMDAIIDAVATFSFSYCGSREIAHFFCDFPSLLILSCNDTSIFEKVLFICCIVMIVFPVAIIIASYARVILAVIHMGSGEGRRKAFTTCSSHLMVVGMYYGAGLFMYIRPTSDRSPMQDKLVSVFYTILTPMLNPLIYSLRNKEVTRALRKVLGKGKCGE
# Chain of OR2M5 M154T (as listed by the source, stated change not applied): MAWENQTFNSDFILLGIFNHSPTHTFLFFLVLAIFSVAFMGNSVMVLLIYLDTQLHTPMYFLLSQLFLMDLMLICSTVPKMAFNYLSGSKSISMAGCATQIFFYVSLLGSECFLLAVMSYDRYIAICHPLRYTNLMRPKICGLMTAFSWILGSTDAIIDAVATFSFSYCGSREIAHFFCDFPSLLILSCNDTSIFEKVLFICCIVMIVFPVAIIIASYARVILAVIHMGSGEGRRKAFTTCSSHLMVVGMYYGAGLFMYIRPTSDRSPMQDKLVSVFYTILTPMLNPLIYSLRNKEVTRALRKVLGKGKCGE
# Chain of OR2M5 L273M (as listed by the source, stated change not applied): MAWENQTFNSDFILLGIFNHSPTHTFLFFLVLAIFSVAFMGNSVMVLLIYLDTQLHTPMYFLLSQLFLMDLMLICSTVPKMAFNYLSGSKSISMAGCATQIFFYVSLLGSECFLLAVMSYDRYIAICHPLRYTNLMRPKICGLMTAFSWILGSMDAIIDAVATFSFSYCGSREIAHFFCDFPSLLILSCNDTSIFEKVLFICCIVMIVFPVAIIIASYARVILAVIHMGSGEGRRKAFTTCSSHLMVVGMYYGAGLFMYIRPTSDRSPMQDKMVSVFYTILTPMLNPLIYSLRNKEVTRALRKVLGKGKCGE
# Chain of OR2M5 S119A (as listed by the source, stated change not applied): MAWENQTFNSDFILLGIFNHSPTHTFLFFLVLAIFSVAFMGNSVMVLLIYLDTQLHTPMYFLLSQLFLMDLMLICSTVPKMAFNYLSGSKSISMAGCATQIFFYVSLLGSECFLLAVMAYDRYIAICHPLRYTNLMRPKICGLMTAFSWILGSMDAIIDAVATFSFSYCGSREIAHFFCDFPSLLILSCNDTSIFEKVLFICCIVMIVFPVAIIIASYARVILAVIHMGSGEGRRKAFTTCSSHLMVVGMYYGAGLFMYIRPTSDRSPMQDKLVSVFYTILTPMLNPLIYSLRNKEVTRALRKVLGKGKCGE
# Chain of OR2M5 G255A (as listed by the source, stated change not applied): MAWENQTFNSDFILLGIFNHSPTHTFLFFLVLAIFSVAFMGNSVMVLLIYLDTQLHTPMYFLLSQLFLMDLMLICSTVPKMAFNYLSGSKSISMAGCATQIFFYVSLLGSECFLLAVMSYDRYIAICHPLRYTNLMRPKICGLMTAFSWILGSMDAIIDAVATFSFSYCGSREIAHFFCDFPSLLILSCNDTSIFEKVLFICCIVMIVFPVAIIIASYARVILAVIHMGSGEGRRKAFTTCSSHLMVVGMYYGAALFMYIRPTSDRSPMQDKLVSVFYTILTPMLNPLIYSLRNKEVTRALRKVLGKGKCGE
structure (smiles),measurement,setting,value
CCC(S)C(C)CO (stereo unspecified),odorant receptor agonist call,[1],inactive
same,odorant receptor agonist call,[2],inactive
same,odorant receptor agonist call,[3],inactive
same,odorant receptor agonist call,[4],inactive
same,odorant receptor agonist call,[5],inactive
same,odorant receptor agonist call,[6],inactive
same,odorant receptor agonist call,[7],inactive
same,odorant receptor agonist call,[8],inactive
same,odorant receptor agonist call,[9],inactive
same,odorant receptor agonist call,[10],inactive
same,odorant receptor agonist call,[11],inactive
same,odorant receptor agonist call,[12],inactive
same,odorant receptor agonist call,[13],inactive
same,odorant receptor agonist call,[14],inactive
same,odorant receptor agonist call,[15],inactive
same,odorant receptor agonist call,[16],inactive
same,odorant receptor agonist call,[17],inactive
CCCCCCC=CCCC=O,odorant receptor agonist call,[18],inactive
same,odorant receptor agonist call,[15],inactive
same,odorant receptor agonist call,[16],inactive
same,odorant receptor agonist call,[17],inactive
CCC1OC(C)=C(O)C1=O (stereo unspecified),odorant receptor agonist call,[18],inactive
same,odorant receptor agonist call,[15],inactive
same,odorant receptor agonist call,[16],inactive
same,odorant receptor agonist call,[17],inactive
O=c1ccc2ccccc2o1,odorant receptor agonist call,[18],inactive
CCCCCC(=O)C(C)C(C)=O (stereo unspecified),odorant receptor agonist call,[18],inactive
same,odorant receptor agonist call,[15],inactive
same,odorant receptor agonist call,[16],inactive
same,odorant receptor agonist call,[17],inactive
Cc1cnc(C)c(C)n1,odorant receptor agonist call,[18],inactive
same,odorant receptor agonist call,[15],inactive
same,odorant receptor agonist call,[16],inactive
same,odorant receptor agonist call,[17],inactive
CCCCCC=O,odorant receptor agonist call,[18],inactive
CCCCCCCCO,odorant receptor agonist call,[18],inactive
CC1=NC(C)C(C)S1 (stereo unspecified),odorant receptor agonist call,[18],inactive
same,odorant receptor agonist call,[15],inactive
same,odorant receptor agonist call,[16],inactive
same,odorant receptor agonist call,[17],inactive
CC1CCCCCCCCCCCCC(=O)C1 (stereo unspecified),odorant receptor agonist call,[18],inactive
same,odorant receptor agonist call,[15],inactive
same,odorant receptor agonist call,[16],inactive
same,odorant receptor agonist call,[17],inactive
CCCCOC(=O)C(C)OC(=O)CCC (stereo unspecified),odorant receptor agonist call,[18],inactive
CCC1OC(=O)C(O)=C1C (stereo unspecified),odorant receptor agonist call,[18],inactive
same,odorant receptor agonist call,[15],inactive
same,odorant receptor agonist call,[16],inactive
same,odorant receptor agonist call,[17],inactive
CCCCCCCC(C)=O,odorant receptor agonist call,[18],inactive
CC(=O)c1c(C)c([N+](=O)[O-])c(C(C)(C)C)c([N+](=O)[O-])c1C,odorant receptor agonist call,[18],inactive
same,odorant receptor agonist call,[15],inactive
same,odorant receptor agonist call,[16],inactive
same,odorant receptor agonist call,[17],inactive
CCCCCCCCCCO,odorant receptor agonist call,[18],inactive
O=C1Cc2ccccc2O1,odorant receptor agonist call,[18],inactive
C=C(C)C1CCC(C)C(=O)C1 (stereo unspecified),odorant receptor agonist call,[18],inactive
CCCCOC=O,odorant receptor agonist call,[18],inactive
O=C(c1ccccc1)c1ccccc1,odorant receptor agonist call,[18],inactive
CC(CO)CS (stereo unspecified),odorant receptor agonist call,[18],inactive
same,odorant receptor agonist call,[15],inactive
same,odorant receptor agonist call,[16],inactive
same,odorant receptor agonist call,[17],inactive
CC(C)=CCCC(C)=CCO,odorant receptor agonist call,[18],active
same,odorant receptor agonist call,[19],active
same,odorant receptor agonist call,[20],inactive
same,odorant receptor agonist call,[17],inactive
CCCCCCO,odorant receptor agonist call,[18],inactive
CCCCCO,odorant receptor agonist call,[18],inactive
CC12CCC(CC1=O)C2(C)C (stereo unspecified),odorant receptor agonist call,[18],inactive
C=CCOC(=O)CCCCCC,odorant receptor agonist call,[18],inactive
CCCCCCCCCC(=O)[O-].[H+],odorant receptor agonist call,[18],inactive
CCCCCCCCCO,odorant receptor agonist call,[18],inactive
CCCC(S)CCOC(C)=O (stereo unspecified),odorant receptor agonist call,[18],inactive
same,odorant receptor agonist call,[15],inactive
same,odorant receptor agonist call,[16],inactive
same,odorant receptor agonist call,[17],inactive
CC1=C(O)C(=O)C(C)O1 (stereo unspecified),odorant receptor agonist call,[18],inactive
same,odorant receptor agonist call,[15],inactive
same,odorant receptor agonist call,[16],inactive
same,odorant receptor agonist call,[17],inactive
